{"source": "ChEMBL document CHEMBL2034857", "about": "“Discovery of the macrocycle (9E)-15-(2-(pyrrolidin-1-yl)ethoxy)-7,12,25-trioxa-19,21,24-triaza-tetracyclo[18.3.1.1(2,5).1(14,18)]hexacosa-1(24),2,4,9,14(26),15,17,20,22-nonaene (SB1578), a potent inhibitor of janus kinase 2/fms-like tyrosine kinase-3 (JAK2/FLT3) for the treatment of rheumatoid …” (J Med Chem, 2012)", "key": {"[1]": {"test_system": "Mus musculus", "assay": "Antiarthritic activity in B10/R3 mouse immunized with bovine type2 collagen in Freund's complete adjuvant assessed as inhibition of increase in clinical arthritic scores at 210 mg/kg, po administered bid for 10 days measured for 10 days", "format": "functional", "conditions": "B10/R3, 240 h; call rule not given here"}, "[2]": {"assay": "Apparent permeability from apical to basal side of human Caco2 cells at 10 uM after 120 mins by LC-MS/MS analysis", "format": "ADME, cell-based", "conditions": "Caco-2", "in_short": "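Caco-2 monolayers (passage 40–60) seeded at 1 × 10⁵ cells/cm² and used on day 20; 10 μM compound (1% DMSO final) in HBSS pH 7.4 with 25 mM HEPES and 4.45 mM glucose, 120 min at 37 °C, 5% CO2. Both directions run in duplicate, quantified by LC-MS/MS; lucifer yellow checks monolayer integrity.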"}, "[3]": {"target": "T1, Tyrosine-protein kinase JAK3 (Homo sapiens, UniProt P52333)", "T1 sequence (P52333 whole entry)": "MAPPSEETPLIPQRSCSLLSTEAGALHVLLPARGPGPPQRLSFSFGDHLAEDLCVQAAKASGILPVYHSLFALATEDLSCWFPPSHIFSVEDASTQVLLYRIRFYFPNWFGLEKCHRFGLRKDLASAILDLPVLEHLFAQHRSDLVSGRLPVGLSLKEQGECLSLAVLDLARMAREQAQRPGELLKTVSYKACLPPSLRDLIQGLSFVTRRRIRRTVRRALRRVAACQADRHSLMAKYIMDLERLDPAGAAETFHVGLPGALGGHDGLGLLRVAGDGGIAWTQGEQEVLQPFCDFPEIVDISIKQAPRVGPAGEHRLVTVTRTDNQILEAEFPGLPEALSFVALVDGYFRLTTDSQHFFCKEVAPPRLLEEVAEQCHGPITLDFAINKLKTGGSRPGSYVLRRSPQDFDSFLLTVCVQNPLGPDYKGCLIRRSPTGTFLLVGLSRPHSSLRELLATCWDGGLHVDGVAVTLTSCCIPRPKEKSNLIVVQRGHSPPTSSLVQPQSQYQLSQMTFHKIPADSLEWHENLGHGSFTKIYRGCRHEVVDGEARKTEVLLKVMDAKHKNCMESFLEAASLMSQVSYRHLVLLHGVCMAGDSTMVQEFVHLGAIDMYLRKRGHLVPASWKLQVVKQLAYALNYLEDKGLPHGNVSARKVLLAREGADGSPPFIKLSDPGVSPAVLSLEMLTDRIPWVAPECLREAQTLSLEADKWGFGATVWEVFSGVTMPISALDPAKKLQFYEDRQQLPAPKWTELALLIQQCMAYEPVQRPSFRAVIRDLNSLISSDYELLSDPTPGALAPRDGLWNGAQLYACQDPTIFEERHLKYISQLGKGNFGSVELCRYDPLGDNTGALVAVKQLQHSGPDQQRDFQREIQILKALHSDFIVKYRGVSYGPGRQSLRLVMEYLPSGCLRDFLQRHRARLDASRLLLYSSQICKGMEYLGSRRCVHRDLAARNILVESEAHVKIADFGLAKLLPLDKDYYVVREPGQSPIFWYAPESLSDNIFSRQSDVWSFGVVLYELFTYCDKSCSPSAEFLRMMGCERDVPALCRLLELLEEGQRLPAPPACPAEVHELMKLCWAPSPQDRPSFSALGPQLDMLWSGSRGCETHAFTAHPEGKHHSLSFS", "assay": "Inhibition of recombinant JAK3 using poly(Glu,Ala,Tyr) as substrate after 2 hrs by luminometric assay"}, "[4]": {"assay": "AUC (0 to infinity) in rhesus monkey at 20 mg/kg, po", "format": "ADME, organism-based, Macaca mulatta", "set-up": "time infinity, dose 20 mg/kg, route oral", "conditions": "plasma", "in_short": "(§1)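 Single oral gavage at 50 (mouse, rat), 5 (dog) or 20 (monkey) mg/kg; rodents and monkeys received suspensions in 0.5% methylcellulose/0.1% Tween 80, dogs gelatin capsules. Serial blood taken 0–24 h into K3EDTA, plasma stored at −70 °C. Parameters estimated by noncompartmental analysis, n = 3 per species (mouse values from mean concentration–time data, 3 mice per time point).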"}, "[5]": {"target": "T2, Cytochrome P450 3A4 (Homo sapiens, UniProt P08684)", "T2 sequence (P08684 whole entry)": "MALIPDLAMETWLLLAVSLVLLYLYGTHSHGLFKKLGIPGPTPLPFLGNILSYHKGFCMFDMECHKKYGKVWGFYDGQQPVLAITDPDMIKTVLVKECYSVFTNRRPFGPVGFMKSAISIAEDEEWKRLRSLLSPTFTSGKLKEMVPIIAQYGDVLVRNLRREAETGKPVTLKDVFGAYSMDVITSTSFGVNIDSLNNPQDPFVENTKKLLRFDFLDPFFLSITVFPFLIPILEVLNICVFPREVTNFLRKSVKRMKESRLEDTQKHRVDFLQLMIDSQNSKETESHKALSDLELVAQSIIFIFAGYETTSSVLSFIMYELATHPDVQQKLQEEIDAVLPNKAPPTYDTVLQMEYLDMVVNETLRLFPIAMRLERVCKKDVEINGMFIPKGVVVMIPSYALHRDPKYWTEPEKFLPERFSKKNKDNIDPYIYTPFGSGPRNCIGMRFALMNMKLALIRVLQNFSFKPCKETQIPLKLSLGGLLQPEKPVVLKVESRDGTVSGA", "assay": "Inhibition of CYP3A4 in human liver microsomes using testosterone as substrate by fluorescence detection assay", "format": "ADME, Microsome", "in_short": "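Human liver microsomes at 0.25 mg/mL for CYP3A4, incubated with test compound at 0.001, 0.01, 0.1, 1.0, 5, 10 and 25 μM. IC50 is the concentration giving 50% inhibition, calculated from the decrease in metabolite formation relative to vehicle control.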"}, "[6]": {"target": "T2, Cytochrome P450 3A4", "assay": "Induction of CYP3A4 in human liver microsomes", "format": "ADME, Microsome"}, "[7]": {"assay": "Half life in human liver microsomes at 5 uM", "format": "ADME, Microsome", "in_short": "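Compound at 5 μM with human, mouse or dog microsomes at 0.87 mg/mL, or rat and monkey microsomes at 1 mg/mL, in 50 mM potassium phosphate pH 7.4 with NADPH regenerating system at 37 °C.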"}, "[8]": {"assay": "AUC (0 to infinity) in BALB/c nude mouse at 50 mg/kg, po", "format": "ADME, organism-based", "set-up": "time infinity, dose 50 mg/kg, route oral", "conditions": "plasma", "in_short": "as §1"}, "[9]": {"target": "T2, Cytochrome P450 3A4", "assay": "Inhibition of CYP3A4 in human liver microsomes using testosterone as substrate by LC-MS/MS analysis", "format": "ADME, Microsome"}, "[10]": {"assay": "Oral bioavailability in Wistar rat at 50 mg/kg", "format": "ADME, organism-based", "conditions": "in vivo", "in_short": "as §1"}, "[11]": {"target": "T3, Cytochrome P450 1A2 (Homo sapiens, UniProt P05177)", "T3 sequence (P05177 whole entry)": "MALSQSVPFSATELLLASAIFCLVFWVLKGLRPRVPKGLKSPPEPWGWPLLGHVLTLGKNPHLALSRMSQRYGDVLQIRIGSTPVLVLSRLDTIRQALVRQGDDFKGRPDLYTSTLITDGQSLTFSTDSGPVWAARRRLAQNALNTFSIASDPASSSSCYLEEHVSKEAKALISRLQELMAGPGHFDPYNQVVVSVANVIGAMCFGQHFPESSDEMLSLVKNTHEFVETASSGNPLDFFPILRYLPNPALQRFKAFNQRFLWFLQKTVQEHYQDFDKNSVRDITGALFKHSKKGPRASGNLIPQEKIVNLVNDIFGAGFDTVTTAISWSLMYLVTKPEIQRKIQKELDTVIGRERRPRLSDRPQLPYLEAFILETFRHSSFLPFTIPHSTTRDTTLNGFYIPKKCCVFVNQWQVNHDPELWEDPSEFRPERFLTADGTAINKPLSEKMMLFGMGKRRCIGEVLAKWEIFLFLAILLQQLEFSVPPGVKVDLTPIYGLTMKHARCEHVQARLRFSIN", "assay": "Induction of CYP1A2 in human liver microsomes", "format": "ADME, Microsome"}, "[12]": {"assay": "Thermodynamic solubility of the compound at pH 7", "format": "physicochemical", "conditions": "buffer, read-out: Therm_solubility", "in_short": "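The citrate salt (~5 mg) was made up at 5 mg/mL in pH-buffered solution, in triplicate. It was shaken 24 h at 600 rpm at room temperature, filtered (0.4 μm) and the final pH recorded. The filtrate was diluted in acetonitrile/water (1:1), centrifuged and quantified by HPLC-UV. Two determinations were made on two different batches.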"}}, "data": [{"smiles": "C1=C2COC/C=C/COCc3cc(ccc3OCCN3CCCC3)Nc3nccc(n3)C(=C1)O2", "note": "(mixture of isomers) [CT-1578]", "values": [{"measurement": "inhibition in vivo at 210 mg/kg", "setting": "[1]", "value": 59, "unit": "%"}, {"measurement": "Papp A→B at 2 h, 10 µM", "setting": "[2]", "value": 24.8, "unit": "×10⁻⁶ cm/s"}, {"measurement": "IC50", "setting": "[3]", "value": 4.3, "unit": "µM"}, {"measurement": "AUC(0-inf)", "setting": "[4]", "value": 7590, "unit": "ng·h/mL"}, {"measurement": "IC50", "setting": "[5]", "value": "> 10", "unit": "µM"}, {"measurement": "Activity", "setting": "[6]", "value": "Not Active"}, {"measurement": "half-life at 5 µM", "setting": "[7]", "value": "> 1", "unit": "h"}, {"measurement": "AUC(0-inf)", "setting": "[8]", "value": 2020, "unit": "ng·h/mL"}, {"measurement": "IC50", "setting": "[9]", "value": "> 10", "unit": "µM"}, {"measurement": "bioavailability", "setting": "[10]", "value": 6, "unit": "%"}, {"measurement": "Activity", "setting": "[11]", "value": "Not Active"}, {"measurement": "solubility thermodynamic", "setting": "[12]", "value": 880, "unit": "µg/mL"}]}]}
